Measurements as given in PubChem BioAssay.
Inconclusive results are not listed. Calls of active or inactive are those of the source.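 Rule for the calls, unless noted: active = viability at or below 27.92% in each of two runs, the all-compound median minus 4 SD; inconclusive = no clear call, values can overlap the other calls; inactive = the rest.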

Columns and labels:
[1] = S. cerevisiae growth inhibition in permissive medium (OD615), pilot counter-assay for S. cerevisiae lifespan shortening project, permissive growth control (AID 705;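 active = growth inhibition above 25% in both replicates, a cutoff set 3 SD above the mean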); conditions: OD615, 24 h, at 10 µM, stronger effect = higher value
Outline: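 assay system = Saccharomyces cerevisiae strain carrying genetically modified DeaD replicative-lifespan system | medium = SC raffinose/galactose permissive medium | dosing = 10 µM single dose, 0.25% DMSO | schedule = 24 h compound exposure at 30 °C after 4 h pre-growth | measured by = OD at 615 nm | read-out basis = growth inhibition from lowered OD615 after 24 h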

[2] = S. cerevisiae growth inhibition in restrictive medium, OD615, pilot screen, restrictive growth control, yeast lifespan reduction project (AID 706;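 active = growth inhibition above a set limit, 3 SD over mean compound inhibition, in both replicates, cut at about 43% in these data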;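 note: modified DeaD lifespan yeast strain shifted to restrictive glucose medium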); conditions: OD615, 48 h, at 10 µM, stronger effect = higher value
Outline: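 Buffer or medium: CSMM-D glucose medium. Material: genetically modified Saccharomyces cerevisiae, DeaD replicative lifespan assay strain. Times: 48 h compound exposure at 30 °C. Measured by: optical density at 615 nm.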

[3] = doxorubicin toxicity protection in MRP-1 cells – H69AR cells, CellTiter-Glo, duplicate, MRP-1 activator project, pilot screen (AID 807;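 active = viability increase at or above a cutoff of the median across tested compounds plus 3 SD, cut at about 8.5% in these data, passing the limit was not always enough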;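 note: compound pretreatment 18-22 h then 72 h combined with doxorubicin; 0% = doxorubicin alone and 100% = vehicle without doxorubicin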); conditions: H69AR viability with doxorubicin, CellTiter-Glo luminescence; at 10 µM; stronger effect = higher value
[4] = viability of HCT116 without oncogenic beta-catenin – human colon tumor cells, pilot screen (AID 823;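 active = cell viability at or below a set limit in both duplicate runs, the limit being the all-compound median minus 4 SD, cut at about 23% in these data, passing the limit was not always enough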;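 note: 0% = wells killed by 20 µM Hyamine and 100% = untreated DMSO cell wells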); conditions: HCT116 beta-catenin knockout viability, CellTiter-Glo, 60 h; at 10 µM; stronger effect = lower value
[5] = viability of PTEN-null HCT116 cells – cell-based, HCT116 clonal line, CellTiter-Glo, pilot screen (AID 824); conditions: HCT116 PTEN-deleted viability, 60 h, at 10 µM, stronger effect = lower value;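 note: 0% = 20 µM Hyamine control and 100% = vehicle cell control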
[6] = RAM pathway blockade in budding yeast – dse1pr::URA3 reporter, 5-FOA selection, pilot screen (AID 869;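 active = inhibition over a set limit, the all-compound mean plus 3 SD, in both replicate runs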;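 note: 0% = DMSO wells with no growth and 100% = 10 µM 1-NA-PP1 with full growth; RAM network block rescues cells from 5-FOA so hits raise OD615 growth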); conditions: S. cerevisiae dse1pr::URA3 5-FOA growth, OD615, 2 d; at 10 µM; stronger effect = higher value; strain carries analog-sensitive mutant Cbk1 kinase
[7] = RAM signaling pathway blockade in yeast – S. cerevisiae, Pdr1DBD-CYC8 efflux-inhibited sensitized strain, primary screen (AID 1298;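 active = RAM network inhibition above 8.4% in each of two replicates, 3 SD over the compound average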;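 note: 0% = DMSO untreated cells without growth and 100% = 10 µM 1-NA-PP1 full growth; higher means more yeast growth rescued from 5-FOA killing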); conditions: S. cerevisiae cbk1-as DSE1-URA3 strain, 5-FOA growth OD615, 2 d; at 50 µM; stronger effect = higher value

CC(C)OC(=O)CSc1nnc(-c2ccc(Cl)cc2)n1N
inactive: growth inhibition [1] -3.53% | growth inhibition [2] -8.84% | viability increase [3] -0.58% | viability [4] 97.2% | viability [5] 95.7% | inhibition [6] 2.38% | RAM network inhibition [7] 5.48%

COc1ccc(S(=O)(=O)NCC2CCC(C(=O)N3CCC4(CC3)OCCO4)CC2)cc1 (centres undefined)
inactive: growth inhibition [1] -5.13% | growth inhibition [2] -3.68% | viability increase [3] -1.38% | viability [4] 94.2% | viability [5] 90.6% | inhibition [6] 0.81% | RAM network inhibition [7] 2.29%

CCOC(=O)C1C(=O)NC(SC)=C(C#N)C1c1ccccc1F (centres undefined)
inactive: growth inhibition [1] -2.39% | growth inhibition [2] -17% | viability increase [3] -2.97% | viability [4] 90.8% | viability [5] 95.5% | inhibition [6] -1% | RAM network inhibition [7] -1.66%

C=CCn1c(=N)c(C(=O)NCCCOC)cc2c(=O)n3cccc(C)c3nc21
inactive: growth inhibition [1] 2.23% | growth inhibition [2] 0.115% | viability increase [3] -2.3% | viability [4] 83.8% | viability [5] 88.5% | inhibition [6] 0.4% | RAM network inhibition [7] -0.47%

O=C(OCCCCN1C(=O)c2ccccc2C1=O)c1ccc(S(=O)(=O)N2CCCC2)cc1
inactive: growth inhibition [1] -11.7% | growth inhibition [2] -0.405% | viability increase [3] 0.28% | viability [4] 101% | viability [5] 100% | inhibition [6] 1.85% | RAM network inhibition [7] 4.52%

NC(=O)CCc1c[nH]c2ccccc12
inactive: growth inhibition [1] -1.2% | growth inhibition [2] -4.15% | viability increase [3] -3.35% | viability [4] 91% | viability [5] 94.2% | inhibition [6] 2.47% | RAM network inhibition [7] 5.98%

COCCN(CCOC)C(=O)c1cc2sc3ccccc3c2s1
inactive: growth inhibition [1] -6.12% | growth inhibition [2] -4.95% | viability increase [3] 0.72% | viability [4] 92.4% | viability [5] 90.4% | inhibition [6] 0.11% | RAM network inhibition [7] 0.31%

CCc1ccc(-c2nc(CN3CCCC(C(=O)O)C3)c(C)o2)cc1 (centres undefined)
inactive: growth inhibition [1] 2.06% | growth inhibition [2] -4.83% | viability increase [3] 1.14% | viability [4] 97.6% | viability [5] 101% | inhibition [6] -0.145% | RAM network inhibition [7] 2.81%

CN(C)S(=O)(=O)c1ccc(C(=O)Nc2nc(-c3cccs3)cs2)cc1
inactive: growth inhibition [1] -5.6% | growth inhibition [2] -13.7% | viability increase [3] -1.56% | viability [4] 49.8% | inhibition [6] 4.17% | RAM network inhibition [7] 5.01%
active: viability [5] 20%

CCCN(CCC)CCCNC(=O)c1cc2c(=O)n(C)c3ccccc3c2n1C
inactive: growth inhibition [1] -3.03% | growth inhibition [2] -4.35% | viability increase [3] -6.97% | viability [4] 72.5% | viability [5] 77.1% | inhibition [6] 1.22% | RAM network inhibition [7] 3.47%

O=C(NCC1COc2ccccc2O1)C1CCC(CNc2c(N3CCCCC3)c(=O)c2=O)CC1 (centres undefined)
inactive: growth inhibition [1] -8.76% | growth inhibition [2] -9.54% | viability increase [3] 0.01% | viability [4] 88.6% | viability [5] 86.4% | inhibition [6] 2.89% | RAM network inhibition [7] 4.02%

CCCc1nc(N2CCN(C)CC2)c2sc(=S)n(-c3ccccc3)c2n1
inactive: growth inhibition [1] -8.52% | growth inhibition [2] 17.7% | viability increase [3] -2.47% | viability [4] 83.8% | viability [5] 82.6% | inhibition [6] 0.39% | RAM network inhibition [7] 6.13%

Brc1ccccc1OCCCN1CCOCC1
inactive: growth inhibition [1] -11.7% | growth inhibition [2] -9.51% | viability increase [3] 1.1% | viability [4] 97.8% | viability [5] 98.2% | inhibition [6] 1.48% | RAM network inhibition [7] 4.22%

O=C(NCCCN1CCCC1)c1ccc(CS(=O)(=O)c2ccc(Br)cc2)o1
inactive: growth inhibition [1] -5.7% | growth inhibition [2] -13.3% | viability increase [3] -0.99% | viability [4] 90.6% | viability [5] 96.5% | inhibition [6] 1.63% | RAM network inhibition [7] 2.23%

O=S(=O)(NCc1cccnc1)c1ccc(Cl)c(Cl)c1
inactive: growth inhibition [1] -0.945% | growth inhibition [2] -19.6% | viability increase [3] -0.3% | viability [4] 98.9% | viability [5] 93.8% | inhibition [6] 0.75% | RAM network inhibition [7] 4.18%

CCCc1cc(C(=O)NCc2ccc(OC)cc2)no1
inactive: growth inhibition [1] -7.46% | growth inhibition [2] 18.4% | viability increase [3] -0.95% | viability [4] 107% | viability [5] 99.3% | inhibition [6] 1.78% | RAM network inhibition [7] -0.68%

COCCN1C(=O)c2ccccc2C(C(=O)NCCN(C)C)C1c1ccc(F)cc1 (centres undefined)
inactive: growth inhibition [1] -15% | growth inhibition [2] -19.9% | viability increase [3] -1.59% | viability [4] 92.1% | viability [5] 98.4% | inhibition [6] 1.89% | RAM network inhibition [7] 2.13%

COc1cc(NC(=O)C2CCCC2)c(OC)cc1Cl
inactive: growth inhibition [1] -8.4% | growth inhibition [2] -12% | viability increase [3] -3.09% | viability [4] 81.9% | viability [5] 78.4% | inhibition [6] 1.02% | RAM network inhibition [7] -0.72%

O=c1c2ccccc2nnn1CSc1nnc(-c2ccco2)o1
inactive: growth inhibition [1] -8.6% | growth inhibition [2] 2.08% | viability increase [3] -4.5% | viability [4] 83.3% | viability [5] 86.5% | inhibition [6] 0.57% | RAM network inhibition [7] 0.46%

COc1ccc(OC)c2c1CC(C)(C)NC2=O
inactive: growth inhibition [1] 0.615% | growth inhibition [2] 7.13% | viability increase [3] -0.54% | viability [4] 88.3% | viability [5] 96.9% | inhibition [6] 1.83% | RAM network inhibition [7] 3.75%

COC1=CC(=O)OC12CCCCC2
inactive: growth inhibition [1] 3.99% | growth inhibition [2] -2.73% | viability increase [3] -0.88% | viability [4] 94.7% | viability [5] 95.8% | inhibition [6] 1.27% | RAM network inhibition [7] 2.11%

CCOC(=O)c1ccc(NC(=O)CSc2nc3c(c(=O)n2C)SC(C)C3)cc1 (centres undefined)
inactive: growth inhibition [1] 1.02% | growth inhibition [2] 7.47% | viability increase [3] -2.01% | viability [4] 72.9% | viability [5] 74.3% | inhibition [6] 0.975% | RAM network inhibition [7] 3.08%

CCOc1ccccc1C1CC(c2ccc(Cl)cc2)Nc2nc(N)nn21 (centres undefined)
inactive: growth inhibition [1] 0.515% | growth inhibition [2] 23% | viability increase [3] 1.4% | viability [4] 66.3% | viability [5] 77.6% | inhibition [6] -0.11% | RAM network inhibition [7] 1.24%

Cc1cc(N=CC2=C(O)CC(C)(C)CC2=O)no1
inactive: growth inhibition [1] -11.7% | growth inhibition [2] -3.7% | viability increase [3] 0.49% | viability [4] 93.2% | viability [5] 104% | inhibition [6] 1.94% | RAM network inhibition [7] 1.04%

CC12CCC(C(=O)NCc3ccco3)(OC1=O)C2(C)C (centres undefined)
inactive: growth inhibition [1] -9.57% | growth inhibition [2] -9.65% | viability increase [3] -2.96% | viability [4] 98.3% | viability [5] 93.2% | inhibition [6] 1.42% | RAM network inhibition [7] -0.27%

Cc1ccc(S(=O)(=O)NC2OC(=O)C(Cl)=C2Cl)cc1 (centres undefined)
inactive: growth inhibition [1] -17.3% | growth inhibition [2] 10.1% | viability increase [3] -3.7% | viability [4] 86.4% | viability [5] 104% | inhibition [6] 0.495% | RAM network inhibition [7] 2.08%

CCCCN=C(C)c1c(O)c2ccccc2oc1=O
inactive: growth inhibition [1] -2.92% | growth inhibition [2] 5.07% | viability increase [3] -1.49% | viability [4] 102% | viability [5] 95.9% | inhibition [6] 0.01% | RAM network inhibition [7] -2%

CCOc1cc(N2CCOCC2)c(OCC)cc1NC(=O)c1cc(-c2ccco2)nc2ccccc12
inactive: growth inhibition [1] 1.62% | growth inhibition [2] -4.63% | viability increase [3] -5.6% | viability [4] 65.4% | viability [5] 60.8% | inhibition [6] 0.475% | RAM network inhibition [7] 6.51%

CCN(CC)S(=O)(=O)c1ccc(-c2nnc3sc4cccc(C)c4n23)cc1
inactive: growth inhibition [1] -22.7% | growth inhibition [2] -11.5% | viability increase [3] -2.97% | viability [4] 73.4% | viability [5] 72.9% | inhibition [6] 2% | RAM network inhibition [7] 3.69%

CCOc1ccc(S(=O)(=O)N(CC(=O)O)c2ccccc2)cc1
inactive: growth inhibition [1] -1.83% | growth inhibition [2] -7.26% | viability increase [3] -2.11% | viability [4] 102% | viability [5] 93.6% | inhibition [6] 1.07% | RAM network inhibition [7] 2.61%

C(=N\c1nc2ccccc2n1Cc1ccccc1)/c1cccs1
inactive: growth inhibition [1] -3.85% | growth inhibition [2] -3.94% | viability increase [3] -3.85% | viability [4] 88.7% | viability [5] 88.6% | inhibition [6] 1.94% | RAM network inhibition [7] 4.3%

O=C(Nc1ccc(Oc2ccc(NC(=O)C3CCCO3)cc2)cc1)C1CCCO1 (centres undefined)
inactive: growth inhibition [1] -2.75% | growth inhibition [2] -11% | viability increase [3] -5.07% | viability [4] 85.7% | viability [5] 96.7% | inhibition [6] 3.62% | RAM network inhibition [7] -0.11%

CC1CN(C(=O)Nc2ccc3snnc3c2)c2ccccc21 (centres undefined)
inactive: growth inhibition [1] -4.18% | growth inhibition [2] -6.81% | viability increase [3] -2.57% | viability [4] 82% | viability [5] 75% | inhibition [6] 2.52% | RAM network inhibition [7] 4.27%

CCc1ccc2nc(NC3=NCN(CCOC)CN3)nc(C)c2c1
inactive: growth inhibition [1] -2.2% | growth inhibition [2] -4.05% | viability increase [3] -2.81% | viability [4] 63% | viability [5] 66.9% | inhibition [6] 1.18% | RAM network inhibition [7] -1.8%

CCOC(=O)c1ccc(Nc2nnc(C(C)(C)C)c(=O)[nH]2)cc1
inactive: growth inhibition [1] -18.6% | growth inhibition [2] -21.9% | viability increase [3] -7.93% | viability [4] 49.6% | viability [5] 43.7% | inhibition [6] 0.35% | RAM network inhibition [7] 2.06%

O=C(Nc1ccc(Br)cc1F)C1CCN(c2nnc(-n3cccc3)s2)CC1
inactive: growth inhibition [1] 2.32% | growth inhibition [2] -4.69% | viability increase [3] 0.53% | viability [4] 97.8% | viability [5] 99.8% | inhibition [6] 3.21% | RAM network inhibition [7] 0.36%

CCOC(=O)COc1ccc2cc(C(=O)OCC)c(=O)oc2c1
inactive: growth inhibition [1] -4.38% | growth inhibition [2] -13.8% | viability increase [3] -0.91% | viability [4] 103% | viability [5] 96.2% | inhibition [6] 1.7% | RAM network inhibition [7] 2%
